Results published in article PMC3086613 (Theranostics, 2011).

Experiments:
PC-3 cells [1] = test: Cell uptake of 18F-labeled BBN peptides; format: cell-based, human; conditions: for PC-3 cell uptake peak value (percent added radioactivity): 37 °C, 15 min, n = 3, mean ± SD; for Cell uptake at 37 °C versus 4 °C: PC-3 cells
Outline: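 PC-3 cells (F-12K, 10% FBS, 37 °C, 5% CO2) were seeded at 1 × 10^5 per well overnight, washed three times with PBS, and given ~0.5 μCi/well radiotracer in triplicate at 37 °C. At 15, 30, 60 and 120 min, cells were rinsed with PBS and lysed with 0.1 M NaOH. Lysate activity was gamma-counted and expressed as percent added radioactivity.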

PC-3 cells [2] = test: Cell washout; format: cell-based, human; conditions: 37 °C, serum-free medium devoid of radioactivity
Outline: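 PC-3 cells were seeded at 1 × 10^5 per well overnight, PBS-rinsed, then loaded with ~0.5 μCi/well radiotracer in triplicate for 2 h at 37 °C. After a PBS wash they were re-incubated in serum-free medium. At 0, 15, 30, 60 and 120 min, cells were PBS-washed and lysed in 0.1 M NaOH. Retained activity was gamma-counted as percent added radioactivity.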

[3] = tested on: PC-3 tumor-bearing nude mice; test: Small animal microPET imaging, ROI-derived radioactivity accumulation; format: in vivo; conditions: 3.7 MBq i.v.; PC-3 tumor-bearing mice; n = 3/group
Outline: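 Male athymic nude mice carried PC-3 xenografts (5 × 10^6 cells s.c., front flank; 100–300 mm3 after 3–4 weeks). Under isoflurane, ~3.7 MBq (100 μCi) radiotracer was given via tail vein. Five-minute static scans were taken at 30 min, 1 h and 2 h (2D OSEM, no attenuation or scatter correction). ROIs on decay-corrected coronal images gave %ID/g, assuming 1 g/mL; n = 3/group.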

## 18F-FP- GGGRDN-FQWAVGHLM-NHEt [^18F-FP-MATBBN]
PC-3 cells [1]
  PC-3 cell uptake peak value (percent added radioactivity): 0.3 ± 0.07%
  Cell uptake at 37 °C versus 4 °C: no significant difference
PC-3 cells [2]
  Washout rate from PC-3 cells: Much faster washout rate

## 18F-FP-Aca-QWAVGHLM-NH2 [^18F-FP-AGBBN]
[3]
  Activity accumulation in non-target organs on PET images (in words): very high liver, bile and intestinal uptake
  Tumor uptake on PET images (in words): some tumor accumulation

## 18F-FP- GGGRDN-QWAVGHLM-NH2 [^18F-FP-MAGBBN]
PC-3 cells [1]
  PC-3 cell uptake peak value (percent added radioactivity): 1.2 ± 0.07%
  Cell uptake at 37 °C versus 4 °C: 2 fold
PC-3 cells [2]
  Washout rate from PC-3 cells: slower washout

## 18F-FP-FQWAVGHL-NHEt [^18F-FP-ATBBN]
[3]
  Activity accumulation in non-target organs on PET images (in words): rapid and prominent activity accumulation in the liver and intestines
  Tumor uptake on PET images (in words): almost no tumor uptake
